What was measured:
Mus musculus [1] = test: Anti-inflammatory activity against croton oil induced ear edema Swiss mouse model assessed as edema inhibition at 1.00 mg per ear, TOP measured after 6 hrs relative to control; assay type: functional
In short: (§1)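 Male Swiss mice (20–30 g), n=7/group. Croton oil (200 µg/ear in 70% acetone) applied to the inner left ear, with vehicle alone on the right ear. Treatments in 20 µL 70% acetone were then applied topically to the left ear at 0.625 or 1.25 mg/ear, or 1 mg/ear for the reference drug. After 6 h, 6.0 mm ear disks were weighed and % edema inhibition calculated.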

Mus musculus [2] = test: Anti-inflammatory activity against croton oil induced ear edema Swiss mouse model assessed as edema inhibition at 1.25 mg per ear, TOP measured after 6 hrs relative to control; assay type: functional; in short: as §1
Mus musculus [3] = test: Anti-inflammatory activity against croton oil induced ear edema Swiss mouse model assessed as edema inhibition at 0.625 mg per ear, TOP measured after 6 hrs relative to control; assay type: functional; in short: as §1
[4] = Cytotoxicity against mouse L929 cells assessed as reduction in cell viability incubated for 72 hrs by MTT assay; assay type: toxicity, cell-based
In short: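 Fibroblasts (CCL-1) were seeded at 2.5 × 10^5 cells/mL in DMEM + 10% FBS and grown 24 h at 37 °C, 5% CO2 to confluence. They were exposed to 100–1000 µM compound for 72 h, then given MTT (2 mg/mL) for 4 h. Formazan was dissolved in DMSO and read at 492 nm. Viability relative to control gave CC50.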

[5] = target: T1, Prostaglandin G/H synthase 1 (Ovis aries) (UniProt P05979); test: Inhibition of ovine COX-1 at 31.25 uM by microplate reader analysis relative to control
T1 sequence (whole entry): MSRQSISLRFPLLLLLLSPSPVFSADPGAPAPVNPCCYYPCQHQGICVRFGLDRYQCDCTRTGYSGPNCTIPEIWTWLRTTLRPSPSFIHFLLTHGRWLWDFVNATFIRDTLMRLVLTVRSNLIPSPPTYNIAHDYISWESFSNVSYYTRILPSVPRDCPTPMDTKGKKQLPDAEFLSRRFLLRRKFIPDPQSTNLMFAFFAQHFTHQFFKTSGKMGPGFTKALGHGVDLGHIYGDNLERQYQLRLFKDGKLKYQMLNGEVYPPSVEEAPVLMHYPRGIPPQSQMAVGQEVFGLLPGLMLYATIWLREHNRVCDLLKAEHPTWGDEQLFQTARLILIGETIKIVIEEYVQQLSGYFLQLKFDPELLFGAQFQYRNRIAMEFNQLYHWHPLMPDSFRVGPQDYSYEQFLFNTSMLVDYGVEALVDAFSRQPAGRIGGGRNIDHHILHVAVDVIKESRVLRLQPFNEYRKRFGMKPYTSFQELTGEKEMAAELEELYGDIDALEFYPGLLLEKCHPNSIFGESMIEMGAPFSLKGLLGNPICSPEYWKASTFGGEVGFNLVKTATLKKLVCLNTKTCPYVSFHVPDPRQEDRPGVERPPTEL
In short: (§2)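 Kit-based cyclooxygenase inhibitor screen using human recombinant COX-2 or ovine COX-1, run per the manufacturer's procedure. Compound was tested at 1.95 and 31.25 µM. Absorbance was read at 405 nm. % inhibition was derived from %B/B0 on a standard curve.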

[6] = target: T2, Prostaglandin G/H synthase 2 (Homo sapiens) (UniProt P35354); test: Inhibition of human recombinant COX-2 at 31.25 uM by microplate reader analysis relative to control; in short: as §2
T2 sequence (whole entry): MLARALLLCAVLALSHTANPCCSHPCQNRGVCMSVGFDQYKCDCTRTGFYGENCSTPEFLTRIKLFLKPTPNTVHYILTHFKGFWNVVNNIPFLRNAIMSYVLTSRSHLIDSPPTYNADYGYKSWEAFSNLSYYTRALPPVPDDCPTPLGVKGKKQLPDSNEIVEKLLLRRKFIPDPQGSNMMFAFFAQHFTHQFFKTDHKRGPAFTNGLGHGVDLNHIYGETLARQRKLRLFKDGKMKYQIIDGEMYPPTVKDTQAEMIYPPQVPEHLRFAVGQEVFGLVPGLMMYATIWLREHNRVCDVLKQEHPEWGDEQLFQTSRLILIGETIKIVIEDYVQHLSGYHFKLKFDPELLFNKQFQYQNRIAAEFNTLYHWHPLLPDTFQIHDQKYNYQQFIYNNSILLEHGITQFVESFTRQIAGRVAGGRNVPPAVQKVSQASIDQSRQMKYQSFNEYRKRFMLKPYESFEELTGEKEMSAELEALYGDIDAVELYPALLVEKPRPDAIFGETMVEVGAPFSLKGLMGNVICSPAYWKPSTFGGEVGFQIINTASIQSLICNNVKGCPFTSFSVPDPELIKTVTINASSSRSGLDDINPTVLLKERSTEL

[7] = target: T2, Prostaglandin G/H synthase 2 (Homo sapiens); test: Inhibition of human recombinant COX-2 at 1.95 uM by microplate reader analysis relative to control; in short: as §2
[8] = target: T1, Prostaglandin G/H synthase 1 (Ovis aries); test: Inhibition of ovine COX-1 at 1.95 uM by microplate reader analysis relative to control; in short: as §2

Row | SMILES | inhibition (INH) (Mus musculus [2]) | inhibition (INH) (Mus musculus [3]) | further results
1 | COc1ccc2c(c1)c(CC(=O)O)c(C)n2C(=O)c1ccc(Cl)cc1 [INDOMETHACIN] |  |  | inhibition (INH) (Mus musculus [1]): 98.2%
2 | O=C(O)c1cc2c(-c3ccc(Cl)cc3)n[nH]c(=O)c2[nH]c1=O | 75.2% | 65.9% | 
3 | N#Cc1cc2c(-c3ccc(Cl)cc3)nn(-c3ccccc3)c(=O)c2[nH]c1=O | 81.8% | 62.8% | IC50 at 72 h [4]: 249 µM; inhibition [5]: 30.6%; inhibition [6]: 40.3%; inhibition [7]: 20.2%; inhibition [8]: 22.1%
4 | O=C(O)c1cc2c(-c3ccc([N+](=O)[O-])cc3)n[nH]c(=O)c2[nH]c1=O | 56.2% | 63.2% | 
5 | N#Cc1cc2c(-c3ccc([N+](=O)[O-])cc3)nn(-c3ccccc3)c(=O)c2[nH]c1=O | 78.5% |  | 
6 | N#Cc1cc2c(-c3ccc(Cl)cc3)n[nH]c(=O)c2[nH]c1=O | 50.4% | 49% | 
7 | CCOC(=O)c1cc2c(-c3ccc([N+](=O)[O-])cc3)n[nH]c(=O)c2[nH]c1=O |  | 64.2% | 

— ChEMBL document CHEMBL5335836, “Discovery of a new pyrido[2,3-d]pyridazine-2,8-dione derivative as a potential anti-inflammatory agent through COX-1/COX-2 dual inhibition” (RSC Med Chem, 2024)
